Columns and labels:
[1] = Metabolic stability in swine intestinal; type: in vitro ADME; settings: swine intestinal (jejunum) homogenate, 20 μm, 37 °C, 1 h (Figure 1B)
[2] = In vitro plasma stability, swine plasma; type: in vitro ADME; settings: prodrug 20 μm, 37 °C
[3] = In vitro plasma stability, human plasma; type: in vitro ADME; settings: prodrug 20 μm, 37 °C
[4] = In vitro plasma stability, mouse plasma; type: in vitro ADME; settings: prodrug 20 μm, 37 °C
[5] = Metabolic stability in swine liver homogenate; type: in vitro ADME; settings: 20 μm, 37 °C, 1 h (Figure 1A)
P493B lymphoma cells = assay: Human tumor cell-to-plasma partitioning, P493B cells in human plasma; type: cell-based; settings: human plasma with P493B cells, 0.25-2 h (Figure 3A)
Outline: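 P493B lymphoma cells were grown in RPMI 1640 with L-glutamine, 10% FBS and 1% antibiotic/antimycotic at 37 °C and 5% CO2. Pelleted cells were resuspended in human plasma at 10 million cells/mL and preincubated 5 min at 37 °C. Test compound was incubated at 37 °C for 1 h, or for 0.25, 0.5, 1 and 2 h. Plasma and washed pellets were analysed for intact prodrug and DON by LC–MS/MS, with DON dabsyl-derivatised.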

[6] = Negative control incubation without enzymes; type: physicochemical; settings: no enzyme, pH 6 buffer, 37 °C, 3 h
[7] = Pharmacokinetics in EL4 tumor-bearing CES1-/- mice; type: in vivo, C57BL/6 CES1−/− mice
Outline: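 EL4 cells (1 × 10^6 in PBS) were implanted SC in the flank of male and female C57BL/6 CES1−/− mice (6–8 weeks). At about 400 mm3 tumour volume, a single 3.2 mg/kg SC dose was given in ethanol/Tween 80/saline (5:10:85). Plasma, jejunum and tumour were sampled at set times, n = 3 per time point. Analysis was LC–MS/MS with noncompartmental parameters, mean ± SEM.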

Row | SMILES | % remaining at 1 h in swine intestinal homogenate [1] | Plasma Stability (%Remaining at 1 h) Swine [2] | Plasma Stability (%Remaining at 1 h) Human [3] | also measured
1 | CC(=O)NCCCC[C@H](NC(=O)[C@H](Cc1c[nH]c2ccccc12)NC(=O)C(C)(C)C)C(=O)N[C@@H](CCC(=O)C=[N+]=[N-])C(=O)OC(C)C [Compound 11, Isopropyl 2-(2-(3-(1H-Indol-3-yl)-2-pivalamidopropanamido)-6-acetamidohexanamido)-6-diazo-5-oxohexanoate] | instability | – | – | –
2 | CCCCCCCCCCCCCCCC(=O)N[C@@H](CCCCNC(C)=O)C(=O)N[C@@H](CCC(=O)C=[N+]=[N-])C(=O)OC(C)C [Compound 4, Isopropyl 2-(6-Acetamido-2-palmitamidohexanamido)-6-diazo-5-oxohexanoate] | unstable | – | – | –
3 | CC(=O)NCCCC[C@H](NC(=O)[C@@H](N)Cc1c[nH]c2ccccc12)C(=O)N[C@@H](CCC(=O)C=[N+]=[N-])C(=O)OC(C)C [Compound 9, Isopropyl 2-(6-Acetamido-2-(2-amino-3-(1H-indol-3-yl)-propanamido)hexanamido)-6-diazo-5-oxohexanoate] | instability | unstable | unstable | –
4 | CC(=O)NCCCC[C@H](NC(=O)C12CC3CC(CC(C3)C1)C2)C(=O)N[C@@H](CCC(=O)C=[N+]=[N-])C(=O)OC(C)C [Compound 6, isopropyl 2-(6-acetamido-2-(adamantane-1-carboxamido)hexanamido)-6-diazo-5-oxohexanoate] | – | complete stability | complete stability | Plasma Stability (%Remaining at 1 h) Mouse [4]: instability; % remaining at 1 h in swine liver homogenate [5]: 100%; stability of intact prodrug in human plasma, time course (P493B lymphoma cells): stable over the 2 h incubation period; chemical stability in negative control without enzymes [6]: chemically stable; intact prodrug measured in tumor ([7]; EL4 tumor, SC 3.2 mg/kg): minimal; DON AUC in tumor after dosing of 6 ([7]; EL4 tumor, SC 3.2 mg/kg (1 mg/kg DON equivalent), AUC0–t): 5.1 nmol·h/g; DON AUC in jejunum (GI tissues) after dosing of 6 ([7]; jejunum, SC 3.2 mg/kg (1 mg/kg DON equivalent), AUC0–t): 0.45 nmol·h/g; intact prodrug levels in jejunum ([7]; jejunum, SC 3.2 mg/kg, below the limit of quantification): < 0.001 nmol/mL

The next lines start with results.

Row | % remaining at 1 h in swine intestinal homogenate [1] | SMILES | Plasma Stability (%Remaining at 1 h) Swine [2] | Plasma Stability (%Remaining at 1 h) Human [3] | also measured
5 | instability | CC(=O)NCCCC[C@H](NC(=O)OCC1c2ccccc2-c2ccccc21)C(=O)N[C@@H](CCC(=O)C=[N+]=[N-])C(=O)OC(C)C [Compound 3, Isopropyl 2-(2-((((9H-Fluoren-9-yl)methoxy)carbonyl)-amino)-6-acetamidohexanamido)-6-diazo-5-oxohexanoate] | – | – | –
6 | instability | CC(=O)NCCCC[C@H](NC(=O)[C@@H]1Cc2ccccc2CN1)C(=O)N[C@@H](CCC(=O)C=[N+]=[N-])C(=O)OC(C)C [Compound 12, Isopropyl 2-(6-Acetamido-2-(1,2,3,4-tetrahydroisoquinoline-3-carboxamido)hexanamido)-6-diazo-5-oxohexanoate] | – | – | –
